The results in this text go back to ChEMBL document CHEMBL1909525, “Synthesis and anticonvulsant activity of novel 2,6-diketopiperazine derivatives. Part 1: perhydropyrrole[1,2-a]pyrazines” (Eur J Med Chem, 2011).

Data set [1] concerns Mus musculus. Nature of the data set: Anticonvulsant activity in albino Carworth Farms No.1 mouse assessed as protection against maximal electroshock-induced seizure at 100 mg/kg, ip after 0.5 hrs. Set-up: dose 100 mg/kg. The format is functional, organism-based. In outline:
(§1)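 Mouse MES test with compound given i.p. (30, 100 or 300 mg/kg) in 0.5% methylcellulose; tested at 0.5 and 4 h. Corneal stimulus of 50 mA at 60 Hz for 0.2 s, electrodes primed with 0.5% butacaine in 0.9% NaCl. Protection is abolition of hindlimb tonic extension; scored as protected/tested.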

The test system of data set [2] is Mus musculus. As to the kind of experiment: Neurotoxicity in albino Carworth Farms No.1 mouse assessed as motor impairment at 300 mg/kg, ip after 4 hrs by rotarod test. Details: dose 300 mg/kg, route intraperitoneal. The data set is classed as toxicity, organism-based. As to conditions: in vivo. In outline:
(§2)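 Rotorod neurotoxicity in mice at 6 r.p.m. Compound given i.p. (30, 100, 300 mg/kg) in 0.5% methylcellulose; tested at 30 min and 4 h. Impairment is inability to keep equilibrium on the rod for a given time; scored as impaired/tested.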

For data set [3], the system named is Mus musculus. As to the kind of experiment: Anticonvulsant activity in albino Carworth Farms No.1 mouse assessed as protection against subcutaneous metrazol-induced seizure at 30 mg/kg, ip after 4 hrs. The format is functional, organism-based. Details: dose 30 mg/kg. In outline:
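Mouse scMET test. Compound given i.p. (30, 100 or 300 mg/kg) in 0.5% methylcellulose. Pentylenetetrazole 85 mg/kg (CD97) given s.c. at 0.5 or 4 h, then mice observed for 30 min. Protection is absence of clonic spasms; scored as protected/tested.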

Data set [4] deals with Mus musculus. As to the kind of experiment: Toxicity in albino Carworth Farms No.1 mouse assessed as sedation at 300 mg/kg, ip after 0.5 hrs by rotarod test. As to conditions: in vivo. The data set is classed as organism-based. Set-up: dose 300 mg/kg, route intraperitoneal. The method in brief:
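Mice (18–25 g) were given 30, 100 or 300 mg/kg i.p. in 0.5% (v/v) aqueous methylcellulose. Neurotoxicity was checked on a 6 r.p.m. rotorod 30 min and 4 h after dosing and scored as inability to keep equilibrium. Death following tonic extension and sedation were recorded as observations (number of animals/number tested).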
Background: The rotarod test checks motor coordination on a turning rod.

In data set [5] the test system is Mus musculus. As to the kind of experiment: Anticonvulsant activity in ip dosed albino Carworth Farms No.1 mouse assessed as time needs to show peak effect for protection against maximal electroshock-induced seizure. The format is functional. (In general: The maximal electroshock test induces tonic seizures with an electrical stimulus.)
Data set [6] concerns Mus musculus. Nature of the data set: Anticonvulsant activity in ip dosed albino Carworth Farms No.1 mouse assessed as protection against maximal electroshock-induced seizure after 0.25 hrs. The data set is classed as functional. Particulars: albino Carworth Farms No.1, ip. In outline:
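Mouse quantification at the time of peak effect, compound given i.p. in 0.5% methylcellulose. Groups of at least eight mice received varied doses until at least two points fell between 100 and 0% response. ED50 (MES, scMET) and TD50 (rotorod) with 95% CI by probit analysis (Finney). PI = TD50/ED50 MES.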

The subject of data set [7] is Mus musculus. As to the kind of experiment: Neurotoxicity in albino Carworth Farms No.1 mouse assessed as motor impairment at 300 mg/kg, ip after 0.5 hrs by rotarod test. The data set is classed as toxicity, organism-based. Details: dose 300 mg/kg, route intraperitoneal. As to conditions: in vivo. The method in brief:
as §2

Data set [8] is filed under the species Rattus norvegicus. As to the kind of experiment: Activation of voltage-gated sodium channel in Wistar rat cerebral prefrontal coronal slices assessed as increase of 0.1 Hz current-induced current amplitude at 100 uM after 5 mins by whole cell voltage clamp method. In outline: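 Whole-cell voltage clamp on mechanically dispersed mPFC cells from coronal prefrontal slices of 3-week-old male Wistar rats. Bath: TEA-OH 90, NaCl 30, HEPES 10, MgCl2 2, CaCl2 2, glucose 15 mM, pH 7.4. Na+ currents evoked at 0.1 Hz by a step to -20 mV (30 ms) after a -100 mV prepulse (1000 ms). Amplitude compared before and after 5 min compound application; n = 3.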

For data set [9], the system named is Rattus norvegicus. Nature of the data set: Anticonvulsant activity in po dosed albino Sprague-Dawley rat assessed as protection against subcutaneous metrazol-induced seizure after 0.25 hrs. The format is functional. In outline: (§3)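 Rats dosed orally, compound in 0.5% methylcellulose. MES at 150 mA, 60 Hz, 0.2 s; scMET with pentylenetetrazole 70 mg/kg s.c. plus 30 min observation; rotorod for toxicity.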

Data set [10] deals with Rattus norvegicus. As to the kind of experiment: Toxicity in albino Sprague-Dawley rat pilocarpine-induced status epilepticus model assessed as change in body weight in protected rat at 130 mg/kg, ip measured after 24 hrs of time from first stage 3 seizures. The format is organism-based. Set-up: dose 130 mg/kg, route intraperitoneal. As to conditions: in vivo. In outline:
(§4)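 Male albino Sprague-Dawley rats (150–180 g) received compound i.p., then a pilocarpine challenge immediately (0 min) or 30 min after treatment. The outcome was protection or no protection from seizures, scored as number protected/number tested. Average body weight change (g) ± S.E.M. was reported separately for protected and non-protected rats.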

Data set [11] deals with Rattus norvegicus. As to the kind of experiment: Toxicity in albino Sprague-Dawley rat pilocarpine-induced status epilepticus model assessed as change in body weight in non-protected rat at 130 mg/kg, ip measured after 24 hrs of time from first stage 3 seizures. The format is organism-based. Details: dose 130 mg/kg, route intraperitoneal. As to conditions: in vivo. The method in brief:
as §4

Data set [12] deals with Mus musculus. As to the kind of experiment: Anticonvulsant activity in albino Carworth Farms No.1 mouse assessed as protection against maximal electroshock-induced seizure at 100 mg/kg, ip after 4 hrs. The format is functional, organism-based. Set-up: dose 100 mg/kg. The method in brief: as §1
Data set [13] in a line: Neurotoxicity in ip dosed albino Carworth Farms No.1 mouse assessed as motor impairment after 0.25 hrs by rotarod test. As to conditions: Carworth Farms No.1 (albino), in vivo. The format is toxicity, organism-based. In outline: (§5)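 Mouse quantification at the time of peak effect, compound given i.p. in 0.5% methylcellulose. Groups of at least eight mice received varied doses until at least two points fell between 100 and 0% response. PI = TD50/ED50 MES.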

Data set [14] deals with Mus musculus. Nature of the data set: Anticonvulsant activity in albino Carworth Farms No.1 mouse assessed as protection against electric-current for 3 secs-induced seizure at 75 mg/kg, ip after 0.25 hrs by 6Hz minimal clonic seizure test. The data set is classed as functional, organism-based. Set-up: dose 75 mg/kg. In outline: (§6)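 6 Hz psychomotor seizure test in mice. Compound given i.p. as a suspension in 0.5% methylcellulose. Corneal stimulation at 32 mA, 0.2-ms monopolar rectangular pulses at 6 Hz for 3 s, from a constant-current device. Tests run 0.25–4 h after dosing. A mouse counted as protected if it resumed normal exploratory behaviour within 10 s; scored as protected/tested.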

Data set [15] concerns Mus musculus. Nature of the data set: Anticonvulsant activity in albino Carworth Farms No.1 mouse assessed as protection against maximal electroshock-induced seizure at 30 mg/kg, ip after 0.5 hrs. Details: dose 30 mg/kg. The data set is classed as functional, organism-based. The method in brief: as §1
The species named for data set [16] is Rattus norvegicus. Nature of the data set: Protective index, ratio of TD50 for albino Sprague-Dawley rat to ED50 for albino Sprague-Dawley rat by maximal electroshock-induced seizure test. The format is functional.
In data set [17] the test system is Mus musculus. Nature of the data set: Anticonvulsant activity in albino Carworth Farms No.1 mouse assessed as protection against maximal electroshock-induced seizure at 30 mg/kg, ip after 4 hrs. The data set is classed as functional, organism-based. Details: dose 30 mg/kg. In outline: as §1
For data set [18], the species on record is Mus musculus. Nature of the data set: Protective index, ratio of TD50 for albino Carworth Farms No.1 mouse to ED50 for albino Carworth Farms No.1 mouse by maximal electroshock-induced seizure test. The format is functional. The method in brief:
as §5

Data set [19] deals with Rattus norvegicus. As to the kind of experiment: Anticonvulsant activity in po dosed albino Sprague-Dawley rat assessed as time needs to show peak effect for protection against maximal electroshock-induced seizure after 0.25 hrs. The data set is classed as functional. The method in brief:
as §3

For data set [20], the system named is Mus musculus. Nature of the data set: Anticonvulsant activity in albino Carworth Farms No.1 mouse assessed as protection against electric-current for 3 secs-induced seizure at 100 mg/kg, ip after 2 hrs by 6Hz minimal clonic seizure test. The data set is classed as functional, organism-based. Set-up: dose 100 mg/kg. The method in brief:
as §6

Data set [21] relates to Mus musculus. Nature of the data set: Anticonvulsant activity in albino Carworth Farms No.1 mouse assessed as protection against electric-current for 3 secs-induced seizure at 100 mg/kg, ip after 0.5 hrs by 6Hz minimal clonic seizure test. The format is functional. In outline:
as §6

For data set [22], the system named is Mus musculus. As to the kind of experiment: Neurotoxicity in albino Carworth Farms No.1 mouse assessed as motor impairment at 100 mg/kg, ip after 0.5 hrs by rotarod test. The format is toxicity, organism-based. Details: dose 100 mg/kg, route intraperitoneal. As to conditions: in vivo. The method in brief:
as §2

Data set [23] concerns Mus musculus. As to the kind of experiment: Anticonvulsant activity in ip dosed albino Carworth Farms No.1 mouse assessed as protection against electric-current for 3 secs-induced seizure after 0.25 hrs by 6Hz minimal clonic seizure test. The data set is classed as functional. As to conditions: albino Carworth Farms No.1, ip.

Structures are written as SMILES. Activity calls are given as the source filed them. No cut-off for these calls is given here. Some results are limits rather than exact numbers.

Consider `O=C1NC(=O)[C@@H]2CCCN2[C@H]1c1ccccc1`, for which the result in the data set with Mus musculus [1] and in the data set on Mus musculus [14] was Active. The Activity result with Mus musculus [2] was “Non-toxic”; in the data set on Mus musculus [4] it was “Toxic”; in the data set with Mus musculus [7], “Non-toxic”; in the data set listed under Rattus norvegicus [8] it was 8.4%; in the data set with Rattus norvegicus [10], 12.5 g; in the data set on Rattus norvegicus [11], -22.5 g. Moreover, the Activity entry with Mus musculus [22] is on record as “Non-toxic”. Moreover, the result in the data set with Mus musculus [3], in the data set on Mus musculus [12], in the data set on Mus musculus [15], in the data set with Mus musculus [17], in the data set with Mus musculus [20] and in the data set on Mus musculus [21] was inactive. For the same compound, the Time in the data set on Mus musculus [5] and in the data set with Rattus norvegicus [19] was 0.25 h in each case. For the same compound, the results for the ED50 in the data set with Mus musculus [6], in the data set with Rattus norvegicus [9] and with Mus musculus [23] were 69.5 mg/kg, 114 mg/kg and 9.93 mg/kg, respectively. The TD50 (commonly the 50% point of the dose-response relation for the toxic effect studied) at 0.25 h in data set [13] is 122 mg/kg. Besides, the “Ratio TD50/ED50” value is recorded as over 12.6 in the data set filed under Rattus norvegicus [16] and 1.7 in the data set listed under Mus musculus [18].
